Measured values reported in ChEMBL document CHEMBL4513216, “Probing the Open Global Health Chemical Diversity Library for Multistage-Active Starting Points for Next-Generation Antimalarials” (ACS Infect Dis, 2020).

Assay: Toxicity liver stage against HepG2, at 10uM
Assay type: cell-based
Set-up: test concentration 10 uM, cell line HepG2-A16-CD81EGFP
Conditions: human, HepG2-A16-CD81EGFP cells; read-out: INHIBITION
In short: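 Uninfected HepG2-A16-CD81EGFP cells, 3 × 10^3 per well, 1536-well, plated on prespotted compound at 10 μM final, parasite-free screening media added to match infected plates; puromycin 10 μM positive, DMSO 0.5% negative; run in parallel with 48 h PbLuc assay at 37 °C, 5% CO2; viability by CellTiter-Glo luminescence, normalized to controls.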

Compound	cytotoxicity at 10 µM
O=c1[nH]cc(N2CCCCCC2)c(=O)[nH]1	3.46%
O=C1COC[C@H]([C@H](O)c2ccc(NC(=O)c3cccnc3)cc2)N1	0.317%
CN(C)C(=O)CN1CCC2(CCN(S(C)(=O)=O)CC2)C1=O	2.2%
CC(=O)N1CCOCC2(C1)CN(S(C)(=O)=O)CCO2 (configuration not stated)	2.84%
CCS(=O)(=O)N1C[C@@H](c2nnc(C)o2)C[C@H]2OCC[C@H]21	1.36%
Cn1c2c(c(=O)n1C)CN(S(=O)(=O)c1cccs1)CCC2	8.98%
Cc1ccc(C(=O)N2CCCc3c(c(=O)n(C)n3C)C2)o1	5.92%
CC(C)N1CCO[C@H]2CN(S(=O)(=O)c3ccc(C#N)cc3)C[C@H]21	7.55%
Cc1ccoc1C(=O)N1CC[C@@]2(C[C@H](NS(C)(=O)=O)CCO2)C1	7.43%
COCCC1COC2(CCN(C(=O)CC3CCCC3)CC2)C1 (configuration not stated)	-2.46%
Cc1cncc(C(=O)N2CCCC3(CCCN3S(C)(=O)=O)C2)c1 (configuration not stated)	-152%
CCC1=N[C@@]2(CC[C@@H]3CN(C(=O)NCC(C)C)C[C@@H]32)C(=O)N1CC1CC1	9.61%
O=C(c1ccnnc1)N1C[C@@H](OCC2CCCC2)[C@H]2OCCC[C@H]21	-11.8%
NC(=O)CN1CCC(c2noc3cc(F)ccc23)CC1	5.47%
c1cc(C2CCN(C3CCCCC3)C2)n[nH]1 (configuration not stated)	1.65%
Cc1ncc(-c2ccncc2)c(C2CCCN(C(=O)c3ccno3)C2)n1 (configuration not stated)	11.9%
CC(=O)N1CCN(c2cc(C3CN(C)CCO3)nc(C)n2)CC1 (configuration not stated)	1.05%
CNS(=O)(=O)CC(=O)N1CCC(c2cc3ccccc3[nH]2)CC1	3.12%
Cn1cc(C2CCCN2C(=O)CCCc2nc3ccccc3[nH]2)cn1 (configuration not stated)	2.35%
CCc1nnsc1C(=O)NC(CC(C)C)C(=O)OC (configuration not stated)	11.4%
Cc1cc(C)c(C(=O)N(C)CCN(C)C(=O)c2[nH]c(C)cc2C)[nH]1	-1.91%
CCSc1cc(C(=O)N(C(C)C)C2CC2)ccn1	6.27%

Compound	cytotoxicity at 10 µM
CC1(C)CN(C(CNS(N)(=O)=O)c2ccc(Cl)cc2)CCO1 (configuration not stated)	6.88%
Cc1cc(N2CCN(C(=O)c3cn(C)c4ccccc34)CC2)nc(C)n1	-1.96%
CCn1nc2c(cc1=O)CN(Cc1cc(C)on1)CC2	0.341%
O=C(NCC1(N2CCOCC2)CCSC1)Nc1cn[nH]c1 (configuration not stated)	9.37%
CCN(CC)C(=O)CSc1ccc(C(F)(F)F)cn1	12.7%
CN1CCN(S(=O)(=O)c2ncn(C)c2Cl)CC1	6.84%
Cc1ccc(C(=O)NC2CCN(Cc3nc(CC(C)C)no3)CC2)s1	7.61%
CC(C)C(NC(=O)Nc1ccc(F)cc1)C(=O)N(C)C (configuration not stated)	-10.9%
CCOc1cc(C)nc(N2CCN(C(C)c3nc(C)no3)CC2)n1 (configuration not stated)	-1.67%
CCCc1nn(C2CCN(C3CC3)C2=O)c(=O)o1 (configuration not stated)	-13.7%
Cc1nn(C)c(C)c1CCC(=O)N1CCc2sccc2C1	16.3%
CC(c1nc(C(C)(C)C)no1)N1CCC(N2CCCC2)CC1 (configuration not stated)	3.63%
CC(=O)N(C)c1nc(Cn2nnnc2C(C)C)cs1	-2.01%
Cc1cc(Cl)c(C)c(S(=O)(=O)N2CCN(Cc3ccccn3)CC2)c1Cl	-7.06%
CCOc1ccccc1CSc1nnc(CC2CCS(=O)(=O)C2)n1C (configuration not stated)	10.7%
Cc1cc(OCC(=O)NC(C)c2ccc(N3CCOCC3)cc2)no1 (configuration not stated)	-12.9%
CN1[C@H](CN2CCCC2)C[C@@H]2CN(C(=O)c3cnccn3)CC[C@@H]21	10.6%
Cc1ccc(C(=O)N2CCC3(CCCN(c4ccc(C)nn4)C3)C2)cn1 (configuration not stated)	-112%
CS(=O)(=O)NCc1noc2c1CN(C(=O)C1CCC1)CC2	-105%
CN(C)C(=O)CN1CCC2(CCCN(Cc3ccsc3)C2)C1=O (configuration not stated)	-106%
Cc1nc([C@@H]2C[C@@H]3CCN(C(=O)c4ccsc4)C[C@H]3O2)no1	-8.44%
CC(C)NC(=O)CC1CC2(CCN(S(C)(=O)=O)CC2)c2ccccc21 (configuration not stated)	-2.48%

Compound	cytotoxicity at 10 µM
c1ccc2c(c1)CC(n1ccnc1-c1cc3n(n1)CCCNC3)CO2 (configuration not stated)	-8.26%
COCCc1noc(CN2CC(C)(c3ccccc3)CCC2=O)n1 (configuration not stated)	3.1%
COc1ccc(NC2(C(=O)N3CCn4cncc4C3)CCCC2)cc1	7.42%
O=c1n(Cc2ccccn2)nc(C2CCNCC2)n1Cc1ccccc1	2.69%
Cc1ccc(C(C(=O)N2CCC(Cc3noc(C)n3)CC2)N(C)C)cc1 (configuration not stated)	-5.37%
CC(=O)C1(c2ccccc2)CCN(C(=O)c2ccc3nnnn3c2)CC1	20.1%
O=C(Nc1cnc2n1CCCC2)C1CCNCC1	4.25%
OC(c1ccccc1)c1cn(C2CCN(Cc3nccs3)CC2)nn1 (configuration not stated)	7.44%
COCCN1CCC(c2nc3c([nH]2)CC(C)(C)CNC3=O)CC1	-3.13%
CC(C)n1cnnc1CN(C)C(=O)c1cccnc1O	2.1%
CC(C(=O)O)N1CC2(CCC1=O)CCN(C/C=C/c1ccccc1)CC2 (configuration not stated)	-1.72%
COCc1noc(CN2CC(=O)N(C)c3ccccc3C2=O)n1	-6.3%
Cc1cccc(C)c1OC1CN(C(=O)C2CC(=O)N(C(C)(C)C)C2)C1 (configuration not stated)	0.213%
CCCN1CCCC2(CCN(S(=O)(=O)c3cccnc3)C2)C1=O (configuration not stated)	-2.3%
CCc1nnc(CNC(=O)c2cc3c(nc2OC)CCC3)s1	0.156%
Cc1cnccc1CN(C)Cc1c[nH]nc1-c1ccc(F)cc1F	-5.93%
CCc1nn(C)c(Cl)c1CN1CCCC(c2cc(O)nc(C)n2)C1 (configuration not stated)	-2.37%
CC1(C)CNC(=O)c2nc(-c3ccccc3)[nH]c2C1	-7.28%
CCC(C)N(Cc1cccnc1)C(=O)c1ccc(NS(=O)(=O)CC)cc1 (configuration not stated)	7.1%
O=C(O)C(c1ccc(O)cc1)N1CCC(N2CCSCC2)CC1 (configuration not stated)	0.646%
CCN1CCN(C[C@@H]2CN(Cc3cnc(C(C)C)nc3)C[C@@H]2CO)CC1	-6.79%
CNc1ncc(CN(C)C(=O)c2cccc(Cn3cccn3)c2)cn1	1.32%

Compound	cytotoxicity at 10 µM
COCc1noc(-c2ccc(N3CCCC3c3ccc(F)cc3)nc2)n1 (configuration not stated)	5.79%
Cc1nc(O)cc(CN2C[C@H](NC(=O)C3CCC3)[C@@H](C3CC3)C2)n1	0.675%
COCc1nc(CNC2CCSCC2)no1	-9.87%
CC(C)c1cc(NCC(O)c2ccc(F)cc2)n2nccc2n1 (configuration not stated)	0.255%
CCc1cnc(N2CCC(=O)N(CC3CC3)C(C(C)C)C2)nc1 (configuration not stated)	-6.28%
COc1ccc(NC(=O)Cn2nc(C)c(C)cc2=O)cc1OC	-20.4%
N#Cc1c(SCCN2CCCCCC2)sc2c(O)cc(O)nc12	-10.5%
CCC1(c2ccc(NS(=O)(=O)N(C)C)cc2)CCC(=O)NC1=O (configuration not stated)	-7.19%
CCC(O)CN1CCN(C(=O)Cc2ccccc2Cl)CC1 (configuration not stated)	-7.98%
CN1CCCC1CNC(=O)CCCOc1ccc(I)cc1 (configuration not stated)	-14%
Cc1ncc2c(n1)CN(CC(=O)Nc1nncs1)CC2	-10.8%
CCc1nnc2n1CCN(Cc1ccc3c(c1)OCCO3)C2	-6.61%
Cc1c(C(=O)N2CCCC2c2cnn(C)c2)nnn1-c1ccccc1 (configuration not stated)	-11.4%
O=C(c1ccc(OCC2CC2)nc1)N1CCCC(n2cncn2)C1 (configuration not stated)	-3.25%
CC(=O)c1cccc(OCCCC(=O)NCC2CCCN2C)c1 (configuration not stated)	0.71%
Cc1cn2c(n1)CCC(NC(=O)c1ccc(CS(C)(=O)=O)cc1)C2 (configuration not stated)	-2.19%
Cc1cnc(CN2CCOC(Cn3nc(C)nc3C)C2)cn1 (configuration not stated)	1.46%
COc1cc(C(=O)Nc2c(C)noc2C)ccc1C	-15%
Cc1cc(CN2CCN(C(=O)NCc3ccc(C)s3)CC2)no1	-2.84%
CC(Cn1cccn1)NC(=O)N1CCN(Cc2cccs2)CC1 (configuration not stated)	2.31%
COc1cc(C(=O)NC(CC(=O)O)c2cccs2)cc(Cl)c1OC (configuration not stated)	4.31%
CCn1ncc2c1CCCC2NCc1cccc2c1OCCO2 (configuration not stated)	1.71%

Compound	cytotoxicity at 10 µM
CC(C)c1nc2n(n1)CC(NCc1nnc(C(C)C)o1)CC2 (configuration not stated)	-4.13%
CCOCC(O)CN1CCN(C(=O)CC(C)(C)C)CC1 (configuration not stated)	-5.95%
CCC(CO)NCc1ccc(-c2ccc(F)c(Cl)c2)o1 (configuration not stated)	5.24%
O=C(CCN1CCCCC1)Nc1c2c(cc3c1CCC3)CCC2	4.29%
CC1=N[C@@]2(CC[C@@H]3CN(CC(C)C)C[C@@H]32)C(=O)N1C	3.5%
CN(Cc1ccco1)[C@@H]1CN(C(=O)c2ccnnc2)C[C@@H]2CCCO[C@@H]21	-10.5%
Cc1ccc(N2CC[C@H]3[C@@H]2CCC(=O)N3CCN2CCOCC2)nn1	-3.18%
CCS(=O)(=O)N1CCC2(CN(c3cccc(C)n3)C2)C1	3.5%
CCN1CCO[C@@H]2CN(C(=O)c3cocn3)C[C@@H]2C1	0.933%
Cn1cc(C[C@H]2[C@H](O)CCN2CC2CC2)cn1	-0.516%
CCO[C@@H]1CO[C@@]2(CCN(Cc3ccc4c(c3)OCO4)C2)C1	5.53%
COCCN1CCO[C@@H]2CN(C(=O)Cc3ccccc3)CC[C@@H]2C1	4.98%
COc1ccc(CC(=O)N2CC[C@@H]3[C@H](CC2)N(C)CCS3(=O)=O)cc1	-104%
CN1CCOCC2(CCN(Cc3ccc[nH]3)CC2)C1	0.442%
Cc1ccc(CN2C[C@@H]3CCCO[C@@H]3[C@H](N(C)Cc3ccco3)C2)o1	6.43%
Cc1cc(CN2C[C@@H]3COC[C@]3(CN(C)C)C2)no1	4.81%
Cc1ccc(N2CC[C@@H]3[C@@H]2CCN3C(=O)c2cscn2)nn1	5.38%
Cc1ncsc1CN1CCn2c(COCC3CC3)cnc2C1C (configuration not stated)	-1.82%
Cc1cnc(CNC(=O)[C@@]23CCO[C@@H]2CCN(C2CCCC2)C3)cn1	-110%
